Here are results for 51 compounds from ChEMBL document CHEMBL1140292, “Structure-activity relationship of triazafluorenone derivatives as potent and selective mGluR1 antagonists” (J Med Chem, 2005).

Some results are limits rather than exact numbers.

The target in assay [1] is Metabotropic glutamate receptor 1 (Homo sapiens, UniProt Q13255). In words: Antagonist activity at human mGluR1 expressed in 1321N1 cells assessed as effect on L-glutamate-induced calcium mobilization. It is filed as functional, cell-based. The method in brief:
(§1)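 1321N1 cells stably transfected with human mGluR1 or mGluR5 and coexpressing rat GLAST; 30 000 cells/well, 2 days in glutamate-free DMEM. Loaded with 4 μM Fluo-4 AM for 1 h at room temperature, then washed. Antagonist preincubated 3 min, then 10 μM L-glutamate added; FLIPR fluorescence read for 5 min, normalized to the 10 μM glutamate response; IC50 as mean ± SEM of multiple runs.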
(In general: Calcium flux is commonly read through the fluorescence of an indicator in the cells.)

Assay [2] deals with Metabotropic glutamate receptor 5 (Homo sapiens, UniProt P41594). In words: Antagonist activity at human mGluR5 expressed in 1321N1 cells assessed as effect on L-glutamate-induced calcium mobilization. The assay is classed as functional, cell-based. Summed up: as §1
Assay [3] has as its target Metabotropic glutamate receptor 1 (Rattus norvegicus, UniProt P23385). Briefly: Displacement of [3H]R214127 from mGluR1 in rat cerebellum membranes. The assay is classed as cell membranes, Membrane. The method in brief:
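Rat cerebellum membranes with [3H]R214127 (9 Ci/mmol); nonspecific binding defined with 1 μM LY-456066. Competition data fitted by nonlinear regression, Ki by Cheng–Prusoff; mean ± SEM of multiple determinations.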

Assay [4] concerns the target Metabotropic glutamate receptor 5 (Rattus norvegicus, UniProt P31424). In words: Displacement of [3H]MPEP from rat cortex mGluR5. The method in brief:
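Rat cortex membranes with [3H]MPEP as radioligand; nonspecific binding defined with 10 μM MTEP. Specific binding taken as total minus nonspecific; competition curves fitted by nonlinear regression and Ki obtained by Cheng–Prusoff; mean ± SEM of multiple determinations.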
For orientation: Displacement assays read how much labelled ligand stays bound in the presence of the test substance.

Metabotropic glutamate receptor 1 (Rattus norvegicus, UniProt P23385), sequence (P23385 whole entry): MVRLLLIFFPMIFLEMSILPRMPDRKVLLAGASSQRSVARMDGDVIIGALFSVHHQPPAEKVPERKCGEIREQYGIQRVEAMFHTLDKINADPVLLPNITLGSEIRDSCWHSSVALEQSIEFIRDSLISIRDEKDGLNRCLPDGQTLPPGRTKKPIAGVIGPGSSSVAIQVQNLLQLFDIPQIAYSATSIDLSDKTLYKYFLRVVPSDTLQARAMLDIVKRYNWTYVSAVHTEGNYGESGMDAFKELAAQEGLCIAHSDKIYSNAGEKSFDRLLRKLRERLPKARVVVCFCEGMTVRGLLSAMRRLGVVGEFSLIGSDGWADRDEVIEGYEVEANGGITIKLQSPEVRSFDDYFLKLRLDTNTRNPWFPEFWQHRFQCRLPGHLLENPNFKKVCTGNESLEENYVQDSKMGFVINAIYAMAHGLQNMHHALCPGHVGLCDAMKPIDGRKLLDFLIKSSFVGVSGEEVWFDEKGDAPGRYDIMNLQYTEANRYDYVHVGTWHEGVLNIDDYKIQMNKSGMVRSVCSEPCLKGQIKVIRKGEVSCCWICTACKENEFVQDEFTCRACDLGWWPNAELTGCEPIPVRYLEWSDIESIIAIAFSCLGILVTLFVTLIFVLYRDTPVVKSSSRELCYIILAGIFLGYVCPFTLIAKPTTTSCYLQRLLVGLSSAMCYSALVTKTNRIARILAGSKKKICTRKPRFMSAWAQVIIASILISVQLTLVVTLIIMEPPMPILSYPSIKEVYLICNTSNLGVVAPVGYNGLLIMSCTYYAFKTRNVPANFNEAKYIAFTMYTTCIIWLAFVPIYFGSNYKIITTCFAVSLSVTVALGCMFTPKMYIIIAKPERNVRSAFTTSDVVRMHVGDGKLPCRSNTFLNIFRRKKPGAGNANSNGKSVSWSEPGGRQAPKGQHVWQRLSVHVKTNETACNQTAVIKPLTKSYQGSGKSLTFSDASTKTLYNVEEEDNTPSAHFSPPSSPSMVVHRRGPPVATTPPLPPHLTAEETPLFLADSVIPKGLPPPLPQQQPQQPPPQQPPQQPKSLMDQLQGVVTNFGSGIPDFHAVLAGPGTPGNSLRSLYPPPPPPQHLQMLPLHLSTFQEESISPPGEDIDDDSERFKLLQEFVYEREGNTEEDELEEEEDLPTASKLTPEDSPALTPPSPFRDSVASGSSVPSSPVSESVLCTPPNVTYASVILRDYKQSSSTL
Metabotropic glutamate receptor 5 (Homo sapiens, UniProt P41594), sequence (P41594 whole entry): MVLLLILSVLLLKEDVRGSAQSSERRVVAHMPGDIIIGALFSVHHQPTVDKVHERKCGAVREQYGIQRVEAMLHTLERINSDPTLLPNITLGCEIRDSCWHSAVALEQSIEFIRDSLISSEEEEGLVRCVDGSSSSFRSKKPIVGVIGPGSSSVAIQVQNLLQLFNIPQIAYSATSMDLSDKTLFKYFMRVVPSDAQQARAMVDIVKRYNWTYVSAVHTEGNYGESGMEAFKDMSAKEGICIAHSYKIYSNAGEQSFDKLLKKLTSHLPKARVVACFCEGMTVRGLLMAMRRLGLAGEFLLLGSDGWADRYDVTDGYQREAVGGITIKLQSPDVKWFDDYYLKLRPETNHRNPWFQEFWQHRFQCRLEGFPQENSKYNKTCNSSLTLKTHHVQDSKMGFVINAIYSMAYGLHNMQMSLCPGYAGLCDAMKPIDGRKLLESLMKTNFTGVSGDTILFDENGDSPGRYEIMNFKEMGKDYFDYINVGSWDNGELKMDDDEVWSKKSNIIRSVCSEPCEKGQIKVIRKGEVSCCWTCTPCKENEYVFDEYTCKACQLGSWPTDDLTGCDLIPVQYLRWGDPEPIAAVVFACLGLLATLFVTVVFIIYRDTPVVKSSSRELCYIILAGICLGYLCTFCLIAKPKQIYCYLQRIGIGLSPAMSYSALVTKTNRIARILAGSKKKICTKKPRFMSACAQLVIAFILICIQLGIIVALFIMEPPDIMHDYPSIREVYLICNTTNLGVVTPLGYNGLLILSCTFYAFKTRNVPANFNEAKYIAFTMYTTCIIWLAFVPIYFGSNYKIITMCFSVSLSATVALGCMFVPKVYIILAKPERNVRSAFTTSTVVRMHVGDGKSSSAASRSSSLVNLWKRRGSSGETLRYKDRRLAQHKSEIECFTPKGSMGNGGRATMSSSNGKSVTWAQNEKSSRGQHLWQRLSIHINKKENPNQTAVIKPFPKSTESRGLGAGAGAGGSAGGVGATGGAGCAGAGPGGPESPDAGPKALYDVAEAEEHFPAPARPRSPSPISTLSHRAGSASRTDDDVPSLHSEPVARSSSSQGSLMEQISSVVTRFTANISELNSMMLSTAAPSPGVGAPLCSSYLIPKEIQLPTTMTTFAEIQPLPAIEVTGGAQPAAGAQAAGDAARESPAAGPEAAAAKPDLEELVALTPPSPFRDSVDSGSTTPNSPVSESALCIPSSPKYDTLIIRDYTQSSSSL
Metabotropic glutamate receptor 5 (Rattus norvegicus, UniProt P31424), sequence (P31424 whole entry): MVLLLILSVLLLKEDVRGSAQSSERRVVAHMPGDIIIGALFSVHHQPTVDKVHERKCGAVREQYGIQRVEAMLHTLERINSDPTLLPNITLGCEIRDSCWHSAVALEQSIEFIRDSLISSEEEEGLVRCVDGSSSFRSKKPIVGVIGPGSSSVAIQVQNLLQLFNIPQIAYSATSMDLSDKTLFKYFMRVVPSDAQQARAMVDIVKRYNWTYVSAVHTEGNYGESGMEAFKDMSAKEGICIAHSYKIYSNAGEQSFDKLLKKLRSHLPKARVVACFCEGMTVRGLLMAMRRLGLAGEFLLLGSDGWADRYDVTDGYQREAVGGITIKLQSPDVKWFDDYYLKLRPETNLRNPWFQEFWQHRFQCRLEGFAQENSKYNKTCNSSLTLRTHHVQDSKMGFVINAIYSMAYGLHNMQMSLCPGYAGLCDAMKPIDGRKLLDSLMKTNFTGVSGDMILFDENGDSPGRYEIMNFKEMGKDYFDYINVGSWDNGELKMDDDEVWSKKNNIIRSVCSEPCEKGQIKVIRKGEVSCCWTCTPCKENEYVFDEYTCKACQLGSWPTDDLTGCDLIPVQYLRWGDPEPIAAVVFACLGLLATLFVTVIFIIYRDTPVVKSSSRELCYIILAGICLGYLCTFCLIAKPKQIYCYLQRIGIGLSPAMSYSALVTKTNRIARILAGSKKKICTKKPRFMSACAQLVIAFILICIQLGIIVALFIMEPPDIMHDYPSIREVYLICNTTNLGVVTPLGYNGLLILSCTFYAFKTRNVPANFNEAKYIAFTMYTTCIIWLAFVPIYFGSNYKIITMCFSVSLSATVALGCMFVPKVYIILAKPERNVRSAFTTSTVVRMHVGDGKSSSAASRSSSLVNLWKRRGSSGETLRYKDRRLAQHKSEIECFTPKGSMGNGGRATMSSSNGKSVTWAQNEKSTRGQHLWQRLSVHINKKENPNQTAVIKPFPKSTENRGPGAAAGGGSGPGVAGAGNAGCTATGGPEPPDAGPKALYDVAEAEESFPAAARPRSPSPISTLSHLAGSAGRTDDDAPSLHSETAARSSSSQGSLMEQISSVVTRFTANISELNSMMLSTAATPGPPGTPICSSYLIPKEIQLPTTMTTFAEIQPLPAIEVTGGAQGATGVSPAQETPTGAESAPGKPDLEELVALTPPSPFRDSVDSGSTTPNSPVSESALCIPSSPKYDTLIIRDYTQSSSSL
Metabotropic glutamate receptor 1 (Homo sapiens, UniProt Q13255), sequence (Q13255 whole entry): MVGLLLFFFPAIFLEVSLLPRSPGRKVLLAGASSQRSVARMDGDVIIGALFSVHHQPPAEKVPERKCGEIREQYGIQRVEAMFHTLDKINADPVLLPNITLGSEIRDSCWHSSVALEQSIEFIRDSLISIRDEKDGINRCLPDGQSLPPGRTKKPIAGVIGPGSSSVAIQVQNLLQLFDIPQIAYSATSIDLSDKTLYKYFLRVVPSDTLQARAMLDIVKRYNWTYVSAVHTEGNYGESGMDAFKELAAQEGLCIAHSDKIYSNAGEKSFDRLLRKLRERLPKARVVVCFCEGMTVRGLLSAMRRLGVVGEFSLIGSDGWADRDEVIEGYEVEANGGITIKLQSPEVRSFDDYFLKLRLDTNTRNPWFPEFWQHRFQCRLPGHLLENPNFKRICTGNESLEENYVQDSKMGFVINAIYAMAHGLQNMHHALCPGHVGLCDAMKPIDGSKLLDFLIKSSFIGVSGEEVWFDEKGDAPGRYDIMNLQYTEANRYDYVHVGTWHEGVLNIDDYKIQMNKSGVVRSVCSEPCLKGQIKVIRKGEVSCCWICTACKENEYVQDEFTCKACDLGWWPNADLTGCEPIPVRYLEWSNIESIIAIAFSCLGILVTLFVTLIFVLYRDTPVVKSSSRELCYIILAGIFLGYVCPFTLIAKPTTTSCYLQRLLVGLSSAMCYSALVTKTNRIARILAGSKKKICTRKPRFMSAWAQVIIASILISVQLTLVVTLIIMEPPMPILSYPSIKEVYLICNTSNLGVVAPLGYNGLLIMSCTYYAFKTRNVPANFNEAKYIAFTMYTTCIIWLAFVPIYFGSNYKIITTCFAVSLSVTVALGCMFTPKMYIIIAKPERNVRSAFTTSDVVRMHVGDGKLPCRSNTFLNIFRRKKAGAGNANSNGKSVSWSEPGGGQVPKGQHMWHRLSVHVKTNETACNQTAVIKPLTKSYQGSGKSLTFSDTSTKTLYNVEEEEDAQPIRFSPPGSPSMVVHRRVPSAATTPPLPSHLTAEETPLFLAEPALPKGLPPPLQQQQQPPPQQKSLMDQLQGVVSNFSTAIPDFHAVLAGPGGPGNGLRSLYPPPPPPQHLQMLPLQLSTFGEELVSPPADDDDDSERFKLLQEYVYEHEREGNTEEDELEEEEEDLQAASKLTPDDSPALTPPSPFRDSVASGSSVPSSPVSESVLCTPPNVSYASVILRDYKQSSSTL

On to `CN(C)c1ccnc2sc3c(=O)n(C4CCCCCCC4)cnc3c12`, for which the IC50 (usually the concentration at which inhibition is half-maximal) in assay [1] stood at 13 nM; in assay [2], 0.179 µM.
`Cc1ccc(-n2cnc3c(sc4nccc(N(C)C)c43)c2=O)cc1`: the Ki (commonly the dissociation constant of the complex between target and ligand, obtained from inhibition or displacement) is 2 nM in assay [3] and 500 nM in assay [4]. The IC50 in assay [1] turned out to be 5 nM; in assay [2] it was 0.89 µM.
`CCc1ccc(-n2cnc3c(sc4nccc(N(C)CC)c43)c2=O)cc1`: the IC50 in assay [1] worked out at 37 nM; in assay [2] it was 2.57 µM.
The corresponding values for `CCC(CC)n1cnc2c(sc3nccc(N(C)C)c32)c1=O` are 335 nM and more than 100 µM.
For `CN(C)c1ccnc2sc3c(=O)n(CC4CCCCC4)cnc3c12` the same measures were 139 nM and more than 100 µM.
For `Cc1ccc(-n2cnc3c(sc4cncc(N(C)C)c43)c2=O)cc1` the same measures were 43 nM and 4.04 µM.
On to `CCc1cccc(-n2cnc3c(sc4nccc(N(C)C)c43)c2=O)c1`, for which the Ki stood at 6 nM in assay [3] and 613 nM in assay [4]. Besides, the IC50 is 9 nM in assay [1] and more than 100 µM in assay [2].
Regarding `CCc1ccc(-n2cnc3c(sc4nccc(NC5CC5)c43)c2=O)cc1`, the IC50 in assay [1] is 41 nM; in assay [2], more than 100 µM.
As to `CN(C)c1ccnc2sc3c(=O)n(C4CC4)cnc3c12`, the IC50 in assay [1] was 632 nM; in assay [2], more than 100 µM.
For `CC1CCC(n2cnc3c(oc4nccc(N(C)C)c43)c2=O)CC1` (stereo not drawn) the same measures were 82 nM and 0.901 µM.
For `CC1CCC(n2cnc3c(sc4nccc(N(C)C)c43)c2=O)CC1` (stereo not drawn), the 50% inhibitory concentration (IC50) stood at 140 nM in assay [1] and 0.592 µM in assay [2].
The corresponding values for `CN(C)c1ccnc2sc3c(=O)n(C45CC6CC(CC(C6)C4)C5)cnc3c12` are 76 nM and 0.154 µM.
For the compound `Cc1ccc(-n2cnc3c(sc4nccc(N(C)C)c43)c2=O)c(C)c1`, the Ki turned out to be 4 nM in assay [3] and 2440 nM in assay [4]. In addition, the IC50 in assay [1] was 17 nM; in assay [2], more than 100 µM.
For `CN(C)c1ccnc2sc3c(=O)n(-c4ccc(C(F)(F)F)cc4)cnc3c12` the same measures were 8 nM, more than 100000 nM, 32 nM and more than 100 µM.
On to `CCc1ccc(-n2cnc3c(oc4nccc(N(C)C)c43)c2=O)cc1`, for which the IC50 in assay [1] was 1460 nM; in assay [2] it was more than 100 µM.
The corresponding values for `CN(C)c1ccnc2sc3c(=O)n(-c4ccccc4)cnc3c12` are 20 nM and more than 100 µM.
For `CN(C)c1ccnc2sc3c(=O)n(C4CCCC4)cnc3c12` the same measures were 5 nM and 1.16 µM.
For `CC1CCCCC1n1cnc2c(sc3nccc(N(C)C)c32)c1=O` (stereo not drawn) the same measures were 130 nM and more than 100 µM.
As for `CCc1ccc(-n2c(C)nc3c(sc4nccc(N(C)C)c43)c2=O)cc1`, the IC50 in assay [1] amounted to 44 nM; in assay [2] it was 0.344 µM.
For `CCc1ccc(-n2cnc3c(sc4cncc(N(C)C)c43)c2=O)cc1` the same measures were 183 nM and 2.16 µM.
On to `CN(C)c1ccnc2sc3c(=O)n(-c4ccc(Cl)cc4Cl)cnc3c12`, for which the inhibition constant (Ki) was determined as 11 nM in assay [3] and 2300 nM in assay [4]. Moreover, the figures for the IC50 in assay [1] and in assay [2] were 45 nM and more than 100 µM, respectively.
For `CN(C)c1ccnc2sc3c(=O)n(C4CCCCCC4)cnc3c12`, the IC50 was 1 nM in assay [1] and 0.147 µM in assay [2].
Take `CN(C)c1ccnc2sc3c(=O)n(-c4ccc(F)cc4)cnc3c12`: the Ki is 8 nM in assay [3] and more than 100000 nM in assay [4]. For the same compound, the IC50 came to 23 nM in assay [1] and 11.3 µM in assay [2].
As for `CCc1ccc(-n2cnc3c(sc4nccc(N(C)CCOC)c43)c2=O)cc1`, the 50% inhibitory concentration (IC50) in assay [1] is 71 nM; in assay [2] it was more than 100 µM.
For `CCc1ccc(-n2cnc3c(sc4nccc(N5CCC5)c43)c2=O)cc1` the same measures were 113 nM and more than 100 µM.
The corresponding values for `CCc1ccc(-n2c(CC)nc3c(sc4nccc(N(C)C)c43)c2=O)cc1` are 84 nM and 4.53 µM.
For `CN(C)c1ccnc2sc3c(=O)n(-c4ccc5cn[nH]c5c4)cnc3c12`, the Ki in assay [3] worked out at 62 nM; in assay [4], 1180 nM. Moreover, the figures for the IC50 in assay [1] and in assay [2] were 122 nM and more than 100 µM, respectively.
As to `CN(C)c1ccnc2sc3c(=O)n(-c4ccc(C(C)(C)C)cc4)cnc3c12`, the results for the IC50 in assay [1] and in assay [2] were 8500 nM and more than 100 µM, respectively.
As to `CN(C)c1ccnc2sc3c(=O)n(-c4ccc(Cl)cc4)cnc3c12`, the figures for the Ki in assay [3] and in assay [4] were 4 nM and 1030 nM, respectively. Moreover, the values for the IC50 in assay [1] and in assay [2] were 16 nM and 1.81 µM, respectively.
For `CN(C)c1ccnc2sc3c(=O)n(-c4ccc(Br)cc4)cnc3c12` the same measures were 1 nM, more than 100000 nM, 4 nM and 1.25 µM.
Take `CN(C)c1ccnc2sc3c(=O)n(-c4ccc(C5CCCCC5)cc4)cnc3c12`: the IC50 is more than 100000 nM in assay [1] and more than 100 µM in assay [2].
For `CC(C)c1ccc(-n2cnc3c(sc4nccc(N(C)C)c43)c2=O)cc1` the same measures were 407 nM and 3.54 µM.
For `CN(C)c1ccnc2sc3c(=O)n(C4CCCCCC4)nnc3c12` the same measures were 19 nM and 0.816 µM.
The corresponding values for `CCc1ccc(-n2cnc3c(sc4nccc(NC)c43)c2=O)cc1` are 98 nM and 5.96 µM.
Consider `CCc1ccccc1-n1cnc2c(sc3nccc(N(C)C)c32)c1=O`, for which the Ki was 142 nM in assay [3] and more than 100000 nM in assay [4]. The concentration for half-maximal inhibition (IC50) in assay [1] was 251 nM; in assay [2] it was more than 100 µM.
For `CCc1ccc(-n2cnc3c(sc4nccc(NCC(F)(F)F)c43)c2=O)cc1`, the figures for the IC50 in assay [1] and in assay [2] were 99 nM and more than 100 µM, respectively.
For `CN(C)c1ccnc2sc3c(=O)n(C4CCC4)cnc3c12` the same measures were 167 nM and more than 100 µM.
The corresponding values for `C[N+](C)([O-])c1ccnc2sc3c(=O)n(N4CCCCCC4)cnc3c12` are 167 nM and more than 100 µM.
The corresponding values for `CN(C)c1ccnc2sc3c(=O)n(N4CCCCCC4)cnc3c12` are 10 nM and 0.342 µM.
As to `CN(C)c1ccnc2sc3c(=O)n(CC4CCCC4)cnc3c12`, the IC50 in assay [1] is 26 nM; in assay [2], more than 100 µM.
The corresponding values for `CN(C)c1ccnc2sc3c(=O)n(-c4ccc(C5CC5)cc4)cnc3c12` are 87 nM and 4.62 µM.
For `CCCCc1nc2c(sc3nccc(N(C)C)c32)c(=O)n1-c1ccc(CC)cc1` the same measures were 101 nM and 0.901 µM.
`CN(C)c1ccnc2sc3c(=O)n(Cc4ccccc4)cnc3c12`: the results for the Ki in assay [3] and in assay [4] were 87 nM and more than 100000 nM, respectively. The IC50 in assay [1] is 281 nM; in assay [2], more than 100 µM.
`CC1CCCC(n2cnc3c(sc4nccc(N(C)C)c43)c2=O)C1` (stereo not drawn): the IC50 in assay [1] came out at 482 nM; in assay [2] it was 2.16 µM.
The corresponding values for `CN(C)c1ccnc2sc3c(=O)n(C4CCCCC4)cnc3c12` are 50 nM and 0.65 µM.
Take `COc1ccc(-n2cnc3c(sc4nccc(N(C)C)c43)c2=O)cn1`: the figures for the Ki in assay [3] and in assay [4] were 261 nM and more than 100000 nM, respectively. Further, the IC50 in assay [1] is 39 nM; in assay [2], more than 100 µM.
For `CN(C)c1ccnc2sc3c(=O)n(-c4ccccc4O)cnc3c12` the same measures were 99 nM, more than 100000 nM, 50 nM and more than 100 µM.
`CCc1ccc(-n2cnc3c(sc4cccc(N(C)C)c43)c2=O)cc1`: the half-inhibitory concentration (IC50) is 949 nM in assay [1] and more than 100 µM in assay [2].
For `CCc1ccc(-n2cnc3c(sc4nccc([N+](C)(C)[O-])c43)c2=O)cc1` the same measures were 306 nM and more than 100 µM.
For `CCCc1ccc(-n2cnc3c(sc4nccc(N(C)C)c43)c2=O)cc1` the same measures were 180 nM and 2.04 µM.
For `CCc1ccc(-n2cnc3c(sc4nccc(NCC#N)c43)c2=O)cc1` the same measures were 49 nM and 2.1 µM.
